Results reported in PMC4269301 (International journal of peptide research and therapeutics, 2014).

Columns and labels:
[1] = tested on: PKA site pS-262 of the β2AR in WT-β2AR cells; assay: Intact-cell PKA site phosphorylation of the β2AR; type: cell-based; details: 100 μM, 20 min pretreatment, 20 nM ISO
How it was run: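 HEK293 cells stably expressing FLAG-β2AR (2–4 pmol/mg) on poly-L-lysine; 20 min with 100 μM TAT-tagged peptide, TAT or DMSO, then 20 nM ISO in 0.1 mM ascorbate/1 mM thiourea pH 7, or carrier, 5 min at 37 °C. Lysates on 12 % SDS-PAGE, immunoblot anti-pS262, reprobed anti-C-tail for normalisation. ≥4 experiments in duplicate, % of control.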

adenylyl cyclase (AC) = assay: Adenylyl cyclase activity in membranes from WT-β2AR cells; type: biochemical; details: 100 μM peptide, 10 min, 30 °C
[2] = tested on: GRK site pS-(355,356) of the β2AR in WT-β2AR cells; assay: Intact-cell GRK site phosphorylation of the β2AR; type: cell-based; details: 100 μM, 20 min pretreatment, 20 nM ISO

## CC(=O)NCC(=O)N[C@@H](CCCNC(=N)N)C(=O)N[C@@H](CCCCN)C(=O)N[C@@H](CCCCN)C(=O)N[C@@H](CCCNC(=N)N)C(=O)N[C@@H](CCCNC(=N)N)C(=O)N[C@@H](CCC(N)=O)C(=O)N[C@@H](CCCNC(=N)N)C(=O)N[C@@H](CCCNC(=N)N)C(=O)N[C@@H](CCCNC(=N)N)C(=O)N1CCC[C@H]1C(=O)N1CCC[C@H]1C(=O)N[C@@H](CCC(N)=O)C(N)=O [TAT]
[1]
  Effect on PKA site (S262) phosphorylation of the β2AR in intact cells: did not inhibit
Adenylyl cyclase (AC); 1 μM ISO
  Effect on ISO-stimulated AC activity: without effect
Adenylyl cyclase (AC); 20 μM FSK
  Effect on FSK-stimulated AC activity: without effect
[2]
  Effect on GRK phosphorylation of β2AR in intact cells: did not inhibit
